Experimental data collected from several papers.
Compare with care: the assays were run in different laboratories.
Cell line: A549
Read-out: cell growth or viability

SMILES	technique	time	IC50 [µM]
Brc1ccc(Nc2nc(N/N=C\c3c[nH]c4ccccc34)nc(Nc3ccccc3)n2)cc1	SRB	72 h	11.6
CC1=C(O)C(=O)C=C2C1=CC=C1[C@@]2(C)CC[C@@]2(C)[C@@H]3C[C@](C)(C(=O)OCCO)CC[C@]3(C)CC[C@]12C	MTT	48 h	3.19
O=C(NC(=S)Nc1ccc([N+](=O)[O-])cc1)c1ccc2ccccc2c1		48 h	5.24
Cc1ccc(NC(=O)CSc2nnc(Cn3cnc4c3c(=O)n(C)c(=O)n4C)n2-c2ccccc2)c(C)c1	MTT		7.39
CCC(=O)Nc1cc(Nc2nc(N3CCc4sccc4C3)c3cccnc3n2)c(OC)cc1N1CCOCC1	MTT		> 50
COc1ccccc1/C=C/CNCC(O)COc1cccc2[nH]ccc12 (stereo not shown)	CCK-8	72 h	26.9
CCN(CC)CCCn1cccc1/C=N/NC(=O)Nc1cc2c(Nc3ccc(F)c(Cl)c3)ncnc2cc1OC	MTT	72 h	2.38
NS(=O)(=O)OC[C@@H]1C[C@@H](n2ccc3c(N[C@H]4CCc5ccccc54)ncnc32)C[C@@H]1O	CCK-8	72 h	0.8
Cc1cc(=O)[nH]n1C(=O)c1ccc(-n2c(C)ccc2C)cc1	MTT	72 h	208
O=C(NC(=S)N1CCCC1)c1ccc2ccccc2c1		48 h	4.22
C=CC(=O)Nc1cc(Nc2nccc(-c3cn(C)c4ccccc34)n2)c(OC)cc1N(C)CCN(C)C	MTT		0.379
COc1ccnc(COc2ccc(NC(=O)Nc3cc(F)cc(F)c3)cc2)c1OC	MTT	72 h	17.3
CC1=C(O)C(=O)C=C2C1=CC=C1[C@@]2(C)CC[C@@]2(C)[C@@H]3C[C@](C)(C(=O)OCCCO)CC[C@]3(C)CC[C@]12C	MTT	48 h	4.3
CCN(CC)CCCn1cccc1/C=N/NC(=O)Nc1cc2c(Nc3ccc(F)c(Cl)c3)ncnc2cc1O[C@H]1CCOC1	MTT	72 h	2.36
COc1ccccc1C#CCNCC(O)COc1cccc2[nH]c3ccccc3c12 (stereo not shown)	CCK-8	72 h	> 100
O=C(/N=C1\S/C(=C\c2ccc(Cl)cc2)C(=O)N1C1CCCCC1)c1ccc2ccccc2c1		48 h	17.6
CCCNc1nc(NCCC)nc(Nc2ccc(Br)cc2)n1	SRB	72 h	16.1
COCCCOc1ccnc(COc2ccc(NC(=O)Nc3ccc(F)cc3)cc2)c1C	MTT	72 h	5.74
O=C(NNC(=O)c1ccc(Nc2nccc(-c3ccc(Cl)cc3)n2)cc1)NC1CCCCC1	MTT	24 h	> 40
COc1ccnc(COc2ccc(NC(=O)Nc3ccc(Cl)c(C(F)(F)F)c3)cc2)c1OC	MTT	72 h	15.4

SMILES	technique	time	IC50 [µM]
Oc1ncnc2cc(Nc3nc(-c4ccc(C(F)(F)F)cc4)cs3)ccc12	MTT		14.8
O=C(N/N=C/CN1CCOCC1)Nc1cc2c(Nc3ccc(F)c(Cl)c3)ncnc2cc1O[C@H]1CCOC1	MTT	72 h	5.62
O=C(/C=C/C=C/c1ccc2c(c1)OCO2)N1CCCCC1	SRB		280
CS(=O)(=O)c1ccc(-n2cc(/C=N/N=c3\[nH]c(-c4ccc([N+](=O)[O-])cc4)cs3)c(-c3ccc([N+](=O)[O-])cc3)n2)cc1	MTT	48 h	22.2
COc1c(C)c(OS(=O)(=O)c2ccc3ccccc3c2)c(C)c(OS(=O)(=O)c2ccc3ccccc3c2)c1C(=O)/C=C/c1ccccc1	SRB	72 h	> 50
CCC(=O)Nc1cc(Nc2nc(N3CCOCC3)c3sccc3n2)c(OC)cc1N(C)CCN(C)C	MTT		> 50
C[C@H]1Oc2cc(cnc2N)-c2c(nn(C)c2C#N)CN(C)C(=O)c2ccc(F)cc21			> 8.4
COc1cc2ncnc(Nc3ccc(F)c(Cl)c3)c2cc1NC(=O)N/N=C/c1cccn1CCN1CCN(C)CC1	MTT	72 h	2.34
O=C1Nc2ccc(Cl)cc2/C1=N/NC(=O)c1cc2ccccc2[nH]1			19.7
C=CC(=O)Nc1cccc(Oc2nc(Nc3ccc(N4CCN(C)CC4)cc3)nc3ccsc23)c1	MTT		4.22
COc1ccccc1CCNCC(O)COc1cccc2[nH]c3ccccc3c12 (stereo not shown)	CCK-8	72 h	13.3
COc1cc(N(C)CCN(C)C)c(NC(=O)/C=C/C(C)C)cc1Nc1nc(N2CCc3sccc3C2)c2sccc2n1	MTT		> 50
COc1cccc(C(=O)O[C@@H]2CN3Cc4c(cc5c(c4OC)OCO5)[C@@]24C=C[C@H](OC)C[C@@H]34)c1	WST-1		> 10
COc1cccc2c1C(=O)c1c(O)c3c(c(O)c1C2=O)C[C@@](O)(C(=O)CO)C[C@@H]3O[C@H]1C[C@H](N)[C@H](O)[C@H](C)O1	SRB		0.62
CCn1c(-c2nnc(NC(=O)c3cc4c([nH]c5ccccc54)c(-c4ccc(OC)cc4)n3)s2)cc2ccccc21	MTT	72 h	14.2
CN(C)C/C=N/NC(=O)Nc1cc2c(Nc3ccc(F)c(Cl)c3)ncnc2cc1O[C@H]1CCOC1	MTT	72 h	5.38
O=C(CN1C(=O)/C(=C/c2cccc(Br)c2)SC1=S)Nc1ccccc1	MTT		25.5
O=C1Nc2ccc(F)cc2/C1=N/NC(=O)c1cc2ccccc2[nH]1			> 30
O=C(O)c1ccc(-n2nc(-c3ccccc3O)nc2-c2ccccc2O)cc1	MTT	72 h	12.1
O=C(NNC(=O)c1ccc(Nc2nccc(-c3ccccn3)n2)cc1)NC1CCCC1	MTT		> 40
